ChEMBL document CHEMBL1139963, “Boswellic acids and glucosamine show synergistic effect in preclinical anti-inflammatory study in rats” (2007)
Active and inactive are the calls of the source. No cut-off for these calls is given here.

Assays:
Rattus norvegicus [1] = assay: Antiinflammatory activity against carrageenan-induced paw edema in Wistar rat assessed as reduction of paw edema at 250 mg/kg after 3 hrs relative to control; format: functional
In short: (§1)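 Rats, five per group, were dosed orally with suspensions in 2% gum acacia. After 45 min, freshly prepared 10 mg/ml carrageenan was injected subplantar into the left hind paw, with saline in the contralateral paw. Paw volume was measured by volume differential meter immediately and hourly to 4 h. Percent protection was calculated versus control. Data are means ± SE, analysed by Student's t-test.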

Rattus norvegicus [2] = assay: Antiarthritic activity against Mycobacterium tuberculosis-induced rat arthritic model assessed as inhibition of chronic phase inflammation at 250 mg/kg relative to control; format: functional
In short: (§2)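 Adjuvant arthritis in rats, five per group. A 5 mg/ml suspension of heat-killed Mycobacterium tuberculosis in liquid paraffin was injected subplantar into the left hind foot. Oral dosing ran from one day before immunization to day 13. Paw volume was measured on alternate days, and percent change was calculated versus the vehicle control. The chronic phase begins after day 8. Data are means ± SE, analysed by Student's t-test.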

Rattus norvegicus [3] = assay: Antiinflammatory activity against carrageenan-induced paw edema in Wistar rat assessed as reduction of paw edema at 250 mg/kg after 4 hrs relative to control; format: functional; in short: as §1
Rattus norvegicus [4] = assay: Antiarthritic activity against Mycobacterium tuberculosis-induced rat arthritic model at 250 mg/kg relative to control; format: functional, organism-based; set-up: dose 250 mg/kg; in short: as §2
Rattus norvegicus [5] = assay: Antiinflammatory activity against carrageenan-induced paw edema in Wistar rat assessed as reduction of paw edema at 250 mg/kg relative to control; format: functional, organism-based; set-up: dose 250 mg/kg; in short: as §1
Rattus norvegicus [6] = assay: Antiarthritic activity against Mycobacterium tuberculosis-induced rat arthritic model assessed as inhibition of acute phase inflammation at 100 mg/kg relative to control; format: functional, organism-based; set-up: dose 100 mg/kg; in short: as §2
Rattus norvegicus [7] = assay: Antiarthritic activity against Mycobacterium tuberculosis-induced rat arthritic model assessed as inhibition of chronic phase inflammation at 100 mg/kg relative to control; format: functional, organism-based; set-up: dose 100 mg/kg; in short: as §2
Rattus norvegicus [8] = assay: Antiinflammatory activity against carrageenan-induced paw edema in Wistar rat assessed as reduction of paw edema at 100 mg/kg relative to control; format: functional; set-up: scale not given: the % may be the effect or the level left; in short: as §1

Row | SMILES | inhibition in vivo at 250 mg/kg (Rattus norvegicus [1]) | inhibition in vivo at 250 mg/kg (Rattus norvegicus [2]) | inhibition in vivo at 250 mg/kg (Rattus norvegicus [3]) | Activity (Rattus norvegicus [4]) | Activity (Rattus norvegicus [5]) | Activity (Rattus norvegicus [6]) | Activity (Rattus norvegicus [7]) | Activity (Rattus norvegicus [8])
1 | CC1(C)CC[C@]2(C)CC[C@]3(C)C(=CC[C@@H]4[C@@]5(C)CC[C@@H](O)[C@](C)(C(=O)O)[C@@H]5CC[C@]43C)[C@@H]2C1 | 28.6% | 36.4% | 25.8% | – | – | – | – | –
2 | C[C@H]1[C@H](C)CC[C@]2(C)CC[C@]3(C)C(=CC(=O)[C@@H]4[C@@]5(C)CC[C@@H](O)[C@](C)(C(=O)O)[C@@H]5CC[C@]43C)[C@H]12 | – | – | – | Active | Active | – | – | –
3 | C[C@H]1[C@H](C)CC[C@]2(C)CC[C@]3(C)C(=CC[C@@H]4[C@@]5(C)CC[C@@H](O)[C@](C)(C(=O)O)[C@@H]5CC[C@]43C)[C@H]12 [BOSWELLIC ACID] | 28.6% | 36.4% | 25.8% | – | – | – | – | –
4 | CC(C)Cc1ccc([C@H](C)C(=O)O)cc1 [DEXIBUPROFEN] | – | – | – | – | – | Active | Active | 55.64%
5 | N[C@@H]1[C@@H](O)[C@H](O)[C@@H](CO)O[C@H]1O [GLUCOSAMINE] | 15.2% | 21.6% | 16.1% | – | – | – | – | –
